The values that follow come from ChEMBL document CHEMBL4043064, “Pharmacophore-Based Repositioning of Approved Drugs as Novel Staphylococcus aureus NorA Efflux Pump Inhibitors” (J Med Chem, 2017).

For test [1], the target named is T1, Quinolone resistance protein NorA (Staphylococcus aureus) (UniProt P0A0J7).
T1 sequence (whole entry): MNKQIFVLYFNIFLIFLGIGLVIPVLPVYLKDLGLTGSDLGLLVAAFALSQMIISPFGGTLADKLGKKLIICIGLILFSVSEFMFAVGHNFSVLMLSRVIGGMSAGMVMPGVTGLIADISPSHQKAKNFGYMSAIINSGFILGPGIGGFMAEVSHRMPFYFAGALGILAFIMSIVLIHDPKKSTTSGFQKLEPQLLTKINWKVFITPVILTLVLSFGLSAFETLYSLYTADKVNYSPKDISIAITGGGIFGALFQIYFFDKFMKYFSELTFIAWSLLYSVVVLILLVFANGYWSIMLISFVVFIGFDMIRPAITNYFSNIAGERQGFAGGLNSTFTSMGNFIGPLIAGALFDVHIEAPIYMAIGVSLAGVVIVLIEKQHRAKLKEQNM
Nature of the test: Inhibition of NorA in Staphylococcus aureus SA1199B harboring GrlA A116E mutant assessed as inhibition of ethidium bromide efflux at 50 uM measured after 5 mins by fluorometric method relative to control. In short, it runs like this:
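S. aureus SA-1199B; test compounds at 50 µM. EtBr loss was measured fluorometrically in their presence and compared with their absence to give percentage reduction in efflux.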

Test [2] has as its target Quinolone resistance protein NorA (Staphylococcus aureus, UniProt P0A0J7, A116E). Nature of the test: Inhibition of NorA in Staphylococcus aureus SA1199B harboring GrlA A116E mutant assessed as inhibition of ethidium bromide efflux after 5 mins by fluorometric method. In short, it runs like this:
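S. aureus SA-1199B; EtBr loss measured fluorometrically, with compound present versus absent, giving percentage reduction in efflux. Increasing inhibitor concentrations were tested, and IC50 was read by inspecting the dose-response plots.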

Test [3] deals with T1, Quinolone resistance protein NorA (Staphylococcus aureus). Nature of the test: Inhibition of NorA in Staphylococcus aureus SA1199B harboring GrlA A116E mutant assessed as potentiation of CPX-induced antimicrobial activity up to 100 ug/ml by checkerboard assay. In short, it runs like this:
(§1)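 Checkerboard microdilution of compound against CPX, with MICs set by CLSI microdilution. Applies to S. aureus SA-1199B and SA-K2378. Compound alone was tested up to 100 µg/mL. The read-out is fold reduction of the CPX MIC.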

Test [4] shares this target. Nature of the test: Inhibition of Staphylococcus aureus SAK2378 norA assessed as potentiation of CPX-induced antimicrobial activity up to 100 ug/ml by checkerboard assay. In short, it runs like this: as §1

The source made the active and inactive calls. No cut-off for these calls is given here.

For `COc1cc2ncnc(Nc3ccc(F)c(Cl)c3)c2cc1OCCCN1CCOCC1` [GEFITINIB], the inhibition (commonly the percentage by which the read-out fell short of the control) in test [1] is 94.2%. The IC50 (usually the concentration that inhibits the measured activity by half) in test [2] turned out to be 9.7 µM.

For `Cc1nc(Nc2ncc(C(=O)Nc3c(C)cccc3Cl)s2)cc(N2CCN(CCO)CC2)n1` [DASATINIB], in test [1], the inhibition was 95.8%. For the same molecule, the concentration for half-maximal inhibition (IC50) in test [2] was 11.5 µM.

In the case of `COC(=O)C1=C(C)NC(C)=C(C(=O)OCCN(C)Cc2ccccc2)C1c1cccc([N+](=O)[O-])c1` (centres undefined) [NICARDIPINE], the inhibition in test [1] was determined as 77.1%. In addition, the IC50 in test [2] came out at 22.8 µM.

Turning to `CCOC(=O)Nc1ccc2c(c1)N(C(=O)CCN1CCOCC1)c1ccccc1S2`, the inhibition in test [1] worked out at 23.7%.

Take `CCN(CCCCOC(=O)c1ccc(OC)c(OC)c1)C(C)Cc1ccc(OC)cc1` (centres undefined): in test [1], the inhibition was determined as 45.2%.

In the case of `CCCc1nn(C)c2c(=O)[nH]c(-c3cc(S(=O)(=O)N4CCN(C)CC4)ccc3OCC)nc12`, the inhibition in test [1] was 22.9%.

On to `Cc1ccc(-n2nc(C(C)(C)C)cc2NC(=O)Nc2ccc(OCCN3CCOCC3)c3ccccc23)cc1`, for which the inhibition in test [1] is 47%.

Take `CCCOc1ccc(-c2cc(OCCN(CC)CC)c3ccccc3n2)cc1`: the inhibition result in test [3] and in test [4] was “Active” each time.

`COC(=O)[C@H]1[C@H]2C[C@@H]3c4[nH]c5cc(OC)ccc5c4CCN3C[C@H]2C[C@@H](OC(=O)c2cc(OC)c(OC)c(OC)c2)[C@@H]1OC`: the inhibition result in test [3] and in test [4] was “Active” throughout.
